The values below come from PubChem BioAssay.

A number with no mark means an inactive call.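 The calls were made as follows, unless noted: active = viability increase at or above a cutoff of the median across tested compounds plus 3 SD (cut at about 8.5% in these data, passing the limit was not always enough); inconclusive = some gains above the cutoff, reason not given; inactive = the rest.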

One assay is described as follows: S. cerevisiae growth inhibition in restrictive medium, OD615, pilot screen, restrictive growth control, yeast lifespan reduction project (AID 706;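 active = growth inhibition above a set limit, 3 SD over mean compound inhibition, in both replicates, cut at about 43% in these data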;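 also: modified DeaD lifespan yeast strain shifted to restrictive glucose medium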). Conditions: OD615, 48 h, at 10 µM, stronger effect = higher value. The procedure, abridged: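 Assay system: engineered S. cerevisiae DeaD strain; Buffer or medium: CSMM-D glucose medium; Dosing: 10 µM compound, 0.25% DMSO; Times: cell pre-growth 4 h, compound exposure 48 h, 30 °C; Detection: absorbance (optical density) measured at 615 nm.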
With `CS(=O)(=O)N(CC(=O)NCc1ccncc1)c1cc(Cl)cc(Cl)c1`, the growth inhibition was -10.8%. Same read-out and setting: the same measure for `O=C(CNC(=O)c1ccco1)OCc1ccc(Cl)cc1`: 2.92%.

As for `O=C(COc1ccccc1)NCCSc1ccccc1`, the growth inhibition is -5.4%.

As for `CS(=O)(=O)N(CC(=O)N1CCN(c2ccccc2F)CC1)c1cc(C(F)(F)F)ccc1Cl`, the growth inhibition is 0.015%. The same measure, in the same setting: the value for `O=C(CCn1nnc2ccccc21)N1CCC(O)(c2cccc(F)c2)CC1` was -7.45%.

In the case of `COCCNC(=O)NC1(C(F)(F)F)Oc2ccc(Cl)cc2O1` (stereo not drawn), the growth inhibition is -0.285%.

For `CCOC(=O)C1CCN(S(=O)(=O)c2cc(Br)cc3c2N(C(=O)C2CC2)CC3)CC1`, the growth inhibition is -13.7%. Turning to `CCC(C)C1C(C#N)=C(N)Oc2n[nH]c(C)c21` (stereo not drawn), the growth inhibition was 7.77%. The same measure, in the same setting: the value for `COC(=O)c1ccc2[nH]c(C)c(CN3CCCC3)c(=O)c2c1` was 1.2%. The same measure, in the same setting: the same measure for `CCn1cc(S(=O)(=O)CC(=O)NC2CCCCC2)c2ccccc21`: -0.52%. The same measure, in the same setting: the same measure for `COc1ccccc1CNC(=O)CCS(=O)(=O)c1cccs1`: -3.45%; for `Cc1ccsc1C(=O)OCC(=O)c1cc2ccccc2o1`: -10.8%; for `CCn1c(C)c2c(C)nnc(C)c2c1C`: -3.61%.

As for `CCOC(=O)c1ccc(NC(=O)c2cccc(S(=O)(=O)N3CCOCC3)c2)cc1`, the growth inhibition was -4.13%. Still for that read-out and setting: the same measure for `CCS(=O)(=O)C(=C(Nc1ccc(OC)cc1)Nc1ccc(OC)cc1)S(=O)(=O)CC`: 4.84%; for `c1ccc(CSc2nnc3c(n2)OC(c2ccco2)Nc2ccccc2-3)cc1` (stereo not drawn): 2.27%; for `CC(Sc1nc2c(c(=O)n(C)c(=O)n2C)n1Cc1cc2c(cc1Cl)OCO2)C(=O)O` (stereo not drawn): -5.16%. Take `CCN(CC)C(=O)c1cn(C)c(=O)c2cc(OC)c(OC)cc12`: the growth inhibition was -8.38%. Still for that read-out and setting: the same measure for `CCc1cc(=O)oc2cc(OCC(=O)OC)c(Cl)cc12`: 1.34%; for `CCOC(=O)N1CCN(C(=O)CN(c2cccc(C(F)(F)F)c2)S(C)(=O)=O)CC1`: -1.87%. Regarding `CCN(CC)C(=O)C(C)N(C#N)c1nc(NC(C)C)nc(NC(C)C)n1` (stereo not drawn), the growth inhibition is -0.315%.

Consider `CCN1CCN(c2cc(C)c3cc(NC(=O)c4ccc5c(c4)OCO5)ccc3n2)CC1`, for which the growth inhibition is -7.6%. On the same count and under the same terms, the value for `CC(c1ccccc1F)n1cc(C(=O)NCCc2ccco2)nn1` (stereo not drawn) was -9.79%.

The nature of a further assay: doxorubicin toxicity protection in MRP-1 cells – H69AR cells, CellTiter-Glo, duplicate, MRP-1 activator project, pilot screen (AID 807).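 Also: compound pretreatment 18-22 h then 72 h combined with doxorubicin; 0% = doxorubicin alone and 100% = vehicle without doxorubicin.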 The conditions noted are these: H69AR viability with doxorubicin, CellTiter-Glo luminescence; at 10 µM; stronger effect = higher value. (Cellular ATP, detected with luciferase, serves as a proxy for viable cell number.)
For the compound `COc1ccc(C2=[N+]([O-])C(C)(C)N(O)C2(C)C)cc1`, the viability increase is -1.34%. On the same count and under the same terms, the same measure for `Cc1onc(-c2ccccc2Cl)c1C(=O)N1CCN(c2cccc(Cl)c2)CC1`: -6.53%. For `O=c1[nH]c(SCc2ccccc2Cl)nc2c1CCC2`, the viability increase is -2.17%. Same read-out and setting: the same measure for `CC(=O)NCCOC(=O)Nc1ccncc1`: -0.91%; for `Cc1cccc(NC(=O)CS(=O)(=O)c2cn(C)c3ccccc23)c1C`: -3.27%; for `O=C(Nc1ccc(Cl)cc1)N(Cc1cccs1)Cc1cccs1`: -0.55%. With `COc1ccc(OC(C)C(=O)Nc2cccc(OC)c2)cc1` (stereo not drawn), the viability increase is -4.64%. In the case of `COc1cc2c(C(=O)N3CCN(Cc4ccc5c(c4)OCO5)CC3)cn(C)c(=O)c2cc1OC`, the viability increase was -6.92%. Take `COc1ccc(S(=O)(=O)N(CCc2ccccc2)CC(=O)N2CCOCC2)cc1`: the viability increase is -4.39%. Turning to `CN(C)c1ccc(NC(=S)c2ccccn2)cc1`, the viability increase is -8.3%.

On to `O=C1N=C(c2ccccc2)C(c2ccccc2)N1` (stereo not drawn), for which the viability increase is -3.35%. Same read-out and setting: the same measure for `C#CCN1C(=O)C(O)(CC(=O)c2ccc(OC)c(OC)c2)c2ccccc21` (stereo not drawn): -5.17%; for `CS(=O)(=O)N(CC(=O)N1CCCCCC1)c1cccc(Br)c1`: -2.75%. The same measure, in the same setting: the same measure for `CCSc1nc2ccccc2n1CC(=O)N1CCOCC1`: -3.2%; for `C=C1c2ccc(C)cc2NC(=O)N1c1ccccc1`: -3.76%.

With `CCc1cccc(C)c1NC(=O)CCCC(=O)O`, the viability increase was -1.29%.

As for `COc1ccc(Oc2ccc(S(=O)(=O)N3CCCCC3)cc2S(=O)(=O)N2CCCCC2)cc1`, the viability increase is -3.43%. Same read-out and setting: the value for `CS(=O)(=O)N(CC(=O)NCc1ccncc1)c1cc(Cl)cc(Cl)c1` was -2.29%; that for `O=C(CNC(=O)c1ccco1)OCc1ccc(Cl)cc1` was -2.32%. As for `O=C(COc1ccccc1)NCCSc1ccccc1`, the viability increase was -2.23%. `CS(=O)(=O)N(CC(=O)N1CCN(c2ccccc2F)CC1)c1cc(C(F)(F)F)ccc1Cl`: the viability increase is 0.43%. On to `O=C(CCn1nnc2ccccc21)N1CCC(O)(c2cccc(F)c2)CC1`, for which the viability increase is -2.75%. Still for that read-out and setting: the value for `COCCNC(=O)NC1(C(F)(F)F)Oc2ccc(Cl)cc2O1` (stereo not drawn) was -4.63%; that for `CCOC(=O)C1CCN(S(=O)(=O)c2cc(Br)cc3c2N(C(=O)C2CC2)CC3)CC1` was -1.73%; that for `CCC(C)C1C(C#N)=C(N)Oc2n[nH]c(C)c21` (stereo not drawn) was -7.71%. For `COC(=O)c1ccc2[nH]c(C)c(CN3CCCC3)c(=O)c2c1`, the viability increase is -2.3%. The same measure, in the same setting: the value for `CCn1cc(S(=O)(=O)CC(=O)NC2CCCCC2)c2ccccc21` was -1.1%.

For `COc1ccccc1CNC(=O)CCS(=O)(=O)c1cccs1`, the viability increase was -3.06%. Same read-out and setting: the value for `Cc1ccsc1C(=O)OCC(=O)c1cc2ccccc2o1` was -2.86%; that for `CCn1c(C)c2c(C)nnc(C)c2c1C` was -3.11%. Still for that read-out and setting: the value for `CCOC(=O)c1ccc(NC(=O)c2cccc(S(=O)(=O)N3CCOCC3)c2)cc1` was -0.35%; that for `CCS(=O)(=O)C(=C(Nc1ccc(OC)cc1)Nc1ccc(OC)cc1)S(=O)(=O)CC` was -0.19%; that for `c1ccc(CSc2nnc3c(n2)OC(c2ccco2)Nc2ccccc2-3)cc1` (stereo not drawn) was -4.19%.

On to `CC(Sc1nc2c(c(=O)n(C)c(=O)n2C)n1Cc1cc2c(cc1Cl)OCO2)C(=O)O` (stereo not drawn), for which the viability increase was -0.64%. Same read-out and setting: the value for `CCN(CC)C(=O)c1cn(C)c(=O)c2cc(OC)c(OC)cc12` was -4.4%; that for `CCc1cc(=O)oc2cc(OCC(=O)OC)c(Cl)cc12` was -2.39%; that for `CCOC(=O)N1CCN(C(=O)CN(c2cccc(C(F)(F)F)c2)S(C)(=O)=O)CC1` was -4.09%. In the case of `CCN(CC)C(=O)C(C)N(C#N)c1nc(NC(C)C)nc(NC(C)C)n1` (stereo not drawn), the viability increase is -3.7%. The same measure, in the same setting: the value for `CCN1CCN(c2cc(C)c3cc(NC(=O)c4ccc5c(c4)OCO5)ccc3n2)CC1` was -8.06%; that for `CC(c1ccccc1F)n1cc(C(=O)NCCc2ccco2)nn1` (stereo not drawn) was -4.02%.
